Experimental findings from ChEMBL document CHEMBL1123090, “Inhibition of liver alcohol dehydrogenase and ethanol metabolism by 3-substituted thiolane 1-oxides” (J Med Chem, 1985) are described below.

SMILES strings stand for the structures.

Data set [1] in a line: In vitro inhibitory constant against rat liver alcohol dehydrogenase was determined. In a few lines: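 Enzymes partially purified from liver (DEAE-cellulose, then AMP-agarose affinity), all steps 0–5 °C. Ethanol varied 0.4–2 mM, 0.5 mM NAD+, 83 mM potassium phosphate pH 7.3 with 40 mM KCl, 37 °C. At least three inhibitor levels; 32 initial velocities by A340. Kii from uncompetitive fit; one or two experiments.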

Data set [2] can be described thus: Compound dose that causes 50% toxicity in mice was determined. Particulars: mouse, in vivo. It counts as organism-based. In a few lines: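 Fed male Swiss-Webster mice (16–20 g) given ip injections of sulfoxide solutions at 0.1–10 M (the concentration of the injected solution), at 0.1 mL/10 g body weight.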
For a further data set, the species on record is Rattus norvegicus. As to the kind of experiment: The Kii was determined with varied concentrations of inhibitor and ethanol by determining blood alcohol concentration in rats. It counts as functional. In a few lines: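 Fed male Sprague-Dawley rats (175–280 g) given inhibitor ip at 0–1.0 mmol/kg in saline, then 10 min later ethanol 19.6 mmol/kg ip. Tail blood ethanol measured over time by GC with tert-butyl alcohol internal standard. Initial elimination rate taken from tangent after 60-min absorption phase; Kii by nonlinear fit.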

Data set [3] addresses Alcohol dehydrogenase (Equus caballus) (UniProt P00327+P00328). Kind of data set: In vitro inhibitory constant against horse liver alcohol dehydrogenase was determined.
Data set [4] deals with Alcohol dehydrogenase (Macaca mulatta). Kind of data set: In vitro inhibitory constant against monkey liver alcohol dehydrogenase was determined. Particulars: Cercopithecidae.

For the compound `[O-][S+]1CCC(c2ccccc2)C1` (centres undefined), the Kii in data set [1] is 1.1 µM; in the data set filed under Rattus norvegicus, 87 µmol/kg; in data set [3], 0.36 µM; in data set [4], 1.5 µM. Moreover, in data set [2], the LD50 (usually the dose expected to kill half of the subjects tested) worked out at 4000 µmol/kg.

For the compound `CCCCCCC1CC[S+]([O-])C1` (centres undefined), the Kii in data set [1] worked out at 0.13 µM; in the data set filed under Rattus norvegicus it was 65 µmol/kg; in data set [3] it was 0.19 µM; in data set [4], 0.35 µM. The compound further gave a median lethal dose (LD50) in data set [2] of 770 µmol/kg.

For `CC1CC[S+]([O-])C1` (centres undefined), the Kii in data set [1] was 19 µM; in the data set listed under Rattus norvegicus it was 64 µmol/kg; in data set [3], 7.5 µM; in data set [4], 460 µM. Besides, the LD50 in data set [2] stood at 1300 µmol/kg.

Take `[O-][S+]1CCCC1` [TETRAMETHYLENE SULFOXIDE]: the Kii in data set [1] stood at 130 µM; in the data set listed under Rattus norvegicus, 340 µmol/kg; in data set [4], 1600 µM. This compound also returned an LD50 in data set [2] of 45000 µmol/kg.

As for `CCCCC1CC[S+]([O-])C1` (centres undefined), the Kii stood at 1.1 µM in data set [1], 11 µmol/kg in the data set listed under Rattus norvegicus, 0.63 µM in data set [3] and 2.3 µM in data set [4]. The compound also displayed an LD50 in data set [2] of 1400 µmol/kg.
